Results reported in PubChem BioAssay.
The source made the active and inactive calls.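 The calls were made as follows, unless noted: active = compounds giving at least 50% inhibition in the cell-based MKP-3 phosphatase rescue imaging test; inactive = the rest.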

How the values were obtained:
[1] = inhibitors of TNFa-induced NFkB p65 translocation, primary screen, imaging, HUVEC, MLSMR starter and 10KST1 sets (AID 438;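 active = inhibition above 20% together with a positive visual image hit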;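 also: compound added about 3h40 before a 20 min TNFalpha stimulation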;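 as to inhibition: signal is the nuclear over cytoplasmic p65 intensity ratio per well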); settings: HUVEC TNFa-induced p65 nuclear translocation; cell count: measured here: nuclei count (cytotoxicity indicator), at 2.08 µM; inhibition: at 2 µM, stronger effect = higher value, 0% TNFa-plus-vehicle, 100% no-TNFa wells
[2] = endothelial E-selectin expression blockers – imaging, HUVEC, immunofluorescence, MLSMR starter and 10KST1 sets, primary screen (AID 487;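 active = visually confirmed hit in the image check and inhibition above 20%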;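 as to inhibition: signal is fraction of cell area covered by stained E-selectin grains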;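 as to nuclei count: 100% = median nuclei count of all wells on the same plate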); settings: HUVEC TNFalpha-induced E-selectin immunofluorescence imaging, at 2 µM; inhibition: stronger effect = higher value; nuclei count: measured here: cell number, toxicity
[3] = Primary imaging screen for DUSP6 inhibitors that restore phospho-Erk in transfected HeLa cells, chemical complementation (AID 609); settings: HeLa MKP-3 transfected, phospho-Erk imaging KS statistic, at 10 µM, cells stimulated with TPA for 15 min;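 as to inhibition: phospho-Erk level distribution per well compared with pooled transfected vehicle control wells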
[4] = target: Dual specificity protein phosphatase 6 (Homo sapiens) (UniProt Q16828); assay: as above; settings: HeLa MKP-3 transfected, phospho-Erk imaging KS statistic; at 10 µM; stronger effect = higher value; cells stimulated with TPA for 15 min
[5] = target: Voltage-gated potassium channel subunit beta-2 (Rattus norvegicus) (UniProt P62483); assay: inhibitors of rat Kvbeta2 reductase activity – biochemical, NADPH fluorescence, primary screen (AID 622;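 active = fluorescence slope higher than the sample average by over 3 SD, cut at about -0.22 in these data, passing the limit was not always enough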;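 also: slope of raw intensity against log time taken from 70 to 1610 s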); settings: recombinant KvBeta, 4-cyanobenzaldehyde reduction, at 10 µM, stronger effect = higher value
[6] = target: Voltage-gated potassium channel subunit beta-2 (Rattus norvegicus) (UniProt P62483); assay: enhancers of rat Kvbeta2 NADPH turnover – biochemical, NADPH fluorescence, primary screen (AID 623;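 active = NADPH fluorescence slope more negative than the mean of all samples by about 3 SD, 99.7% confidence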;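 also: fluorescence intensity change per second fitted from 20 to 320 s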); settings: Recombinant KvBeta, NADPH fluorescence decrease slope, 10 min; at 10 µM; stronger effect = lower value
[7] = target: Muscarinic acetylcholine receptor M4 (Homo sapiens) (UniProt P08173); assay: M4-linked GIRK flux change, two-sided – cell-based, HEK293 M4/GIRK, thallium flux, BTC-AM, M4 allosteric agonist project, primary screen (AID 625;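 active = fluorescence slope after compound addition differing from the mean of all tested samples at 99.7% confidence, mostly higher but some lower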;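 also: thallium influx through GIRK channels coupled to M4 in HEK293 cells with BTC-AM dye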); settings: at 10 µM, actives lie on both sides
How it was run: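 Material – HEK293 cells with M4 receptor and GIRK channels · Buffer or medium – pH 7.3 thallium assay buffer · Doses – one dose, 10 µM final · Timing – cells overnight at 37 °C, BTC-AM loading 1 h, reads 2 min total · Measured by – kinetic fluorescence with BTC-AM dye · Controls – carbachol and DMSO controls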

[8] = inhibitors of larval lipid processing in zebrafish, primary screen, whole organism, PED6 fluorescence, gall bladder and intestine (AID 686;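 active = a full or partial loss of lipid-probe fluorescence in the fish gall bladder, intestine or both, judged by eye; inactive = no fluorescence loss, or compound toxic to the fish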;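 also: larvae 5 to 7 days old with five fish per well; signal comes from phospholipase A2 cleavage of quenched PED6 carried via bile; overnight exposure to compound and PED6 before scoring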); settings: Zebrafish larvae PED6 lipid processing, fluorescence scoring; screened at 20 µM (by protocol)
How it was run: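 system = live zebrafish larvae aged 5-7 days, whole organism | probe or stimulus = ingested quenched lipid PED6 at 100 nM | doses = 20 µM single dose | timing = overnight exposure | detection = fluorescence microscopy with visual scoring of gall bladder and intestine | read-out = visual per-well fluorescence inhibition score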

[9] = loss of swimming-algae plug formation – whole organism, Chlamydomonas reinhardtii, WT vs cilia-less mutant, absorbance, 96-well, primary screen (AID 463189;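 active = inhibition at or above 50% relative to wild type and mutant plate controls; inactive = inhibition below 50%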;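 also: 0% = wild type cc124 cells in DMSO and 100% = ciliumless bld1 mutant cells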); settings: Chlamydomonas reinhardtii gravitaxis, OD600 absorbance, 2 days; at 10 µM; stronger effect = higher value
[10] = measured here: cell density z-score
[11] = measured here: nuclear c-Myc green intensity z-score
[12] = measured here: nuclear pErk red intensity z-score, stronger effect = higher value

Chain of Muscarinic acetylcholine receptor M4 (Homo sapiens) (P08173 whole entry, looked up): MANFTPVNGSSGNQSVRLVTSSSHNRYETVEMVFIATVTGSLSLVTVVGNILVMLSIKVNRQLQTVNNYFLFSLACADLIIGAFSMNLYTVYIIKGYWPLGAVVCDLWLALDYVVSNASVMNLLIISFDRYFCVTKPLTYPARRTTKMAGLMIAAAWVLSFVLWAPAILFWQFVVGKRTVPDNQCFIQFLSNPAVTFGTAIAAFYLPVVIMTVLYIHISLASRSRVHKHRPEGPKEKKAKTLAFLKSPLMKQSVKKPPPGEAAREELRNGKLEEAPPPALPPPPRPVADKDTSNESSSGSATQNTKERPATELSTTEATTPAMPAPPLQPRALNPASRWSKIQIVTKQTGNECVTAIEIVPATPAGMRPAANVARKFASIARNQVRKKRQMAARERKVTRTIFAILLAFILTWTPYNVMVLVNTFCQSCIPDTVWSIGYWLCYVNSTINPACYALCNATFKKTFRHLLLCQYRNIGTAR
Chain of Voltage-gated potassium channel subunit beta-2 (Rattus norvegicus) (P62483 whole entry, looked up): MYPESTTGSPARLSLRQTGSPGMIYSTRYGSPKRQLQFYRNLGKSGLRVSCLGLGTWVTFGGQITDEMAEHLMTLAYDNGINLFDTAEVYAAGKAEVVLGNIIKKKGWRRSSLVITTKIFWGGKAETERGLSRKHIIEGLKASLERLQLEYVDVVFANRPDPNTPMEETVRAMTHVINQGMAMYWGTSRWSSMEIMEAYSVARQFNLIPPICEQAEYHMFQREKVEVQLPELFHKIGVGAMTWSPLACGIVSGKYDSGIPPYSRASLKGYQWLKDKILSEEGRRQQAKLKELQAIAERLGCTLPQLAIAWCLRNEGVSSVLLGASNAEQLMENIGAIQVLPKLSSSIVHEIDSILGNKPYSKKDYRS
Chain of Dual specificity protein phosphatase 6 (Homo sapiens) (Q16828 whole entry, looked up): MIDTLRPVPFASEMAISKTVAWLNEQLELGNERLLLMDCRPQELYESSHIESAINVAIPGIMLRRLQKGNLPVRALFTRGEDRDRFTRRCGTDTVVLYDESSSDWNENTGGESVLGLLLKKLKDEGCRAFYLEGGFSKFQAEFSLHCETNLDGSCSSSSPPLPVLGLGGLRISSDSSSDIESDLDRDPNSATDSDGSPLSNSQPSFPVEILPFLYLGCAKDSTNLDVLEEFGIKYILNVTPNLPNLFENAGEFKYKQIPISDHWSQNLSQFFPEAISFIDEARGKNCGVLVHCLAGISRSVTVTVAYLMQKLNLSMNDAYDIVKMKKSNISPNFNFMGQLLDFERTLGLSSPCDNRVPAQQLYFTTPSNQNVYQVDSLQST

SMILES	cell count [1]	inhibition [1]	inhibition [2]	nuclei count [2] [%]	z-score [3, 10]	z-score [3, 11]	z-score [3, 12]	inhibition [4]	fluorescence slope [5]	NADPH fluorescence slope [6]	fluorescence slope [7]	outcome [8]	inhibition [9]
COc1ccccc1-c1c(C)oc2c(CN3CCN(C)CC3)c(O)ccc2c1=O	672	-0.2% (inactive)	-20.6% (inactive)	150	0.0584	-0.255	-0.66	14.7% (inactive)	-0.0259 (inactive)	1.6e-05 (inactive)	0.00509 (inactive)	inactive	-5.96% (inactive)
Fc1ccc2[nH]c3c(N4CCSCC4)ncnc3c2c1	664	-4.3% (inactive)	0.7% (inactive)	153	-0.905	0.444	1.27	-3.95% (inactive)	-0.418 (inactive)	-2.2e-05 (inactive)	0.00396 (inactive)	inactive; toxic	5.41% (inactive)
CCOc1ccccc1C(=O)NCCCCCC(=O)O	421	-9.4% (inactive)	-419% (inactive)	193	0.279	-0.756	0.2	1.42% (inactive)	-0.472 (inactive)	-9.6e-05 (inactive)	0.00537 (inactive)	inactive	0.493% (inactive)
COc1ccc(C(=O)Nc2ccccc2N2CCOCC2)cc1Br	522	-7.6% (inactive)	-11.8% (inactive)	153	2.22	-2.31	-0.121	37.7% (inactive)	-0.351 (inactive)	-9.8e-06 (inactive)	0.00733 (inactive)	inactive	10.5% (inactive)
CCOc1cccc(NC(=O)C2CC(=O)NC(=Nc3ccccc3)S2)c1 (centres undefined)	590	-4.7% (inactive)	-27.3% (inactive)	117	-0.0327	-1.3	-0.145	-11.4% (inactive)	-0.456 (inactive)	-1.8e-05 (inactive)	0.00448 (inactive)	inactive	8.03% (inactive)
CCCCc1nc(N2CCOCC2)c(C#N)c2c1CCCC2	559	-11.7% (inactive)	-89.9% (inactive)	141	0.356	0.825	0.364	-15.1% (inactive)	-0.449 (inactive)	-0.000117 (inactive)	0.00395 (inactive)	inactive	11.9% (inactive)
Cc1cc(C)n(CC(=O)c2ccccc2)c(=O)c1C#N	470	-3.8% (inactive)	-112% (inactive)	157	-1.09	0.551	0.941	-3.95% (inactive)	-0.432 (inactive)	-4.1e-05 (inactive)	0.0047 (inactive)	inactive	-1.97% (inactive)
CCNc1sc(C(=O)c2cccs2)c(N)c1C#N	583	0.3% (inactive)	-26.4% (inactive)	114	0.394	-0.752	0.076	10.9% (inactive)	-0.442 (inactive)	-4.6e-05 (inactive)	0.00473 (inactive)	inactive	24.6% (inactive)
O=C(O)c1cc2cccc(S(=O)(=O)N3CCOCC3)c2cc1O	655	-1.8% (inactive)	-122% (inactive)	164	-0.358	0.0278	-2.77	-9.66% (inactive)	-0.0405 (active)	-1e-05 (inactive)	0.00567 (inactive)	inactive	-7.07% (inactive)
Cc1cc(CCC(=O)O)c(C)cc1CCC(=O)O	593	0.2% (inactive)	-64.2% (inactive)	149	0.485	1.16	-0.56	5.35% (inactive)	-0.452 (inactive)	-0.000105 (inactive)	0.00588 (inactive)	inactive	1.89% (inactive)
CC(C)c1nc(NCCN2CCOCC2)c(C#N)c2c1COC(C)(C)C2	401	-10.6% (inactive)	-276% (inactive)	186	-0.66	-0.209	1.4	-0.584% (inactive)	-0.473 (inactive)	-0.000118 (inactive)	0.00407 (inactive)	inactive	71.3% (active)
CCCCOc1ccc(C(=O)NCC(=O)NCC(=O)OCC)cc1	357	-8.2% (inactive)	-101% (inactive)	108	-0.206	0.434	-0.573	-6.59% (inactive)	-0.49 (inactive)	4.9e-06 (inactive)	0.00496 (inactive)	inactive	-13.2% (inactive)
Cc1ccc(N2C(=O)c3sc4nnc(C)c(=O)n4c3C2=O)cc1	637	1.3% (inactive)	-129% (inactive)	144	0.278	1.58	-1.15	-7.86% (inactive)	-0.478 (inactive)	-4e-05 (inactive)	0.00581 (inactive)	inactive	2.4% (inactive)
